This note sets out measurements from ChEMBL document CHEMBL2057138, “Design and synthesis of marine fungal phthalide derivatives as PPAR-γ agonists” (Bioorg Med Chem, 2012).

Active and inactive are the calls of the source. No cut-off for these calls is given here.

The target in experiment [1] is T1, Peroxisome proliferator-activated receptor gamma (Homo sapiens) (UniProt P37231).
T1 sequence (whole entry): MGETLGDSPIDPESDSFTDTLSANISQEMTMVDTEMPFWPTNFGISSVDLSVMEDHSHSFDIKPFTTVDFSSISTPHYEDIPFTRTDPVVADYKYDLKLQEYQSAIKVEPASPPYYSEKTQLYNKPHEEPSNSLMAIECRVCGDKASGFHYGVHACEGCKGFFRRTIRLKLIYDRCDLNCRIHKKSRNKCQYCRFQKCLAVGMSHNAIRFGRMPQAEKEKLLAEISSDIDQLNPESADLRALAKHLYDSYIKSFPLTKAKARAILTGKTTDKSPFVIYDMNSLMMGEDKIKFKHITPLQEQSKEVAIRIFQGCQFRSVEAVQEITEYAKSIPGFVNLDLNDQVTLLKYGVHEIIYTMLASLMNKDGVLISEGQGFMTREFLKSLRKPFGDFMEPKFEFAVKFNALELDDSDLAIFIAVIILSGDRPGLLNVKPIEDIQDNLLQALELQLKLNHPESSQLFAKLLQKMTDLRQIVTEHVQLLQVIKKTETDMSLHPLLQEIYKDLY
Kind of experiment: Binding affinity to GST-tagged PPARgamma LBD at 50 uM after 4 hrs by TR-FRET competitive binding assay. Summed up:
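LanthaScreen TR-FRET competitive binding. Mix of 0.5 nM GST-tagged PPAR-γ LBD, 5 nM terbium anti-GST antibody and 5 nM Fluormone Pan-PPAR Green tracer, with compound at 50 µM and DMSO solvent control. Incubated 4 h in the dark. Read as the 520/495 nm emission ratio (counting 0.1 s, integration 20 µs). Mean + s.d., n = 3.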

For experiment [2], the target named is Peroxisome proliferator-activated receptor gamma (Homo sapiens) (UniProt P37231). Kind of experiment: Agonist activity at PPARgamma in rat Ac2F cells assessed as luciferase activity after 6 hrs by reporter gene assay.
For experiment [3] the target is unchanged. The experiment in a line: Agonist activity at PPARgamma in rat Ac2F cells assessed as luciferase activity at 0.1 to 10 uM after 6 hrs by reporter gene assay.

Consider `CCCCCCCCC1(CCCCCCCC)OC(=O)c2c(O)cccc21`, for which the outcome in experiment [1] was inactive.
Consider `CCCCCCCCC1(OC)OC(=O)c2c(OCc3ccccc3)cccc21` (stereo not given), for which the outcome in experiment [1] was inactive.
Same read-out and setting: with `CCCCCCCCC1OC(=O)c2c(OC)cccc21` (stereo not given) the entry was “inactive”.
`CCCCCCCCC1OC(=O)c2c(O)cccc21` (racemic): the outcome in experiment [1] and in experiment [3] was Active. Further, in experiment [2], the Activity entry is “Dose-dependent effect”.
Consider `O=C1OC(=O)c2c(O)cccc21`, for which the result in experiment [1] was Active.
For `CCCCCCCCC1(OCc2ccccc2)OC(=O)c2c(OCc3ccccc3)cccc21` (stereo not given), the result in experiment [1] was inactive.
Consider `CCCCCCCCOC(=O)c1cccc(O)c1C(=O)O`, for which the outcome in experiment [1] was Active.
On the same count and under the same terms, to `O=C1OC(=O)c2c1cccc2[N+](=O)[O-]` belongs “inactive”; to `CCCCCCCCC1(O)OC(=O)c2c(O)cccc21` (stereo not given), “inactive”.
Still for that read-out and setting: to `CN(CCOc1ccc(CC2SC(=O)NC2=O)cc1)c1ccccn1` (stereo not given) belongs “Active”; to `CCCCCCCCC1(O)OC(=O)c2cccc(O)c21` (stereo not given), “inactive”; to `O=C1OC(=O)c2ccccc21`, “inactive”.
Still for that read-out and setting: with `CCCCCCCCCC(=O)Oc1cccc2c1C(=O)OC2=O` the entry was “inactive”.
Regarding `CCCCCCCCC1(O)OC(=O)c2c(OCc3ccccc3)cccc21` (stereo not given), the result in experiment [1] was inactive.
The same measure, in the same setting: to `CCCCCCCCOC(=O)c1cccc([N+](=O)[O-])c1C(=O)O` belongs “Active”.
Take `CCCCCCCCC1OC(=O)c2cccc(O)c21` (stereo not given): the outcome in experiment [1] and in experiment [3] was Active.
Take `CCCCCCCCC1(CCCCCCCC)OC(=O)c2cccc(O)c21`: the result in experiment [1] was inactive.
